Laboratory results: BindingDB's records for doi:10.1021/jm00089a014 (Genentech, 1992)
*1 amine or outer side, *2 acyl side, *3 side chain or, on linkers, in order; H or OH if unused. Where a SMILES comes first, the peptide text is derived from it. Bridges are numbered along the chain shown (N, C = ends). [ ]: non-standard residue; d: D form. Cys(O)(CH2CO) = O=C([C@H](C[S+]([O-])CC(=O)[*:3])N[*:1])[*:2]

Target: Integrin alpha-IIb/beta-3 (Homo sapiens, UniProt P08514+P05106)
Experiment: Inhibition of ADP-induced platelet aggregation in human platelet-rich plasma
Outline: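 Human blood drawn into 3.8% sodium citrate (9:1); PRP from 180g spin, 12 min, 22 °C; count adjusted to 3 × 10^8/mL with PPP. PRP preincubated with test sample 5 min at 37 °C in aggregometer, then ADP 17.2 µM final. Inhibition from transmittance change at 5 min versus no-sample maximum; 12-14 concentrations over ~200-fold range; IC50 by four-parameter fit; n ≥ 3.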

Sequence of Integrin alpha-IIb/beta-3 (P05106 27-788 limits assumed): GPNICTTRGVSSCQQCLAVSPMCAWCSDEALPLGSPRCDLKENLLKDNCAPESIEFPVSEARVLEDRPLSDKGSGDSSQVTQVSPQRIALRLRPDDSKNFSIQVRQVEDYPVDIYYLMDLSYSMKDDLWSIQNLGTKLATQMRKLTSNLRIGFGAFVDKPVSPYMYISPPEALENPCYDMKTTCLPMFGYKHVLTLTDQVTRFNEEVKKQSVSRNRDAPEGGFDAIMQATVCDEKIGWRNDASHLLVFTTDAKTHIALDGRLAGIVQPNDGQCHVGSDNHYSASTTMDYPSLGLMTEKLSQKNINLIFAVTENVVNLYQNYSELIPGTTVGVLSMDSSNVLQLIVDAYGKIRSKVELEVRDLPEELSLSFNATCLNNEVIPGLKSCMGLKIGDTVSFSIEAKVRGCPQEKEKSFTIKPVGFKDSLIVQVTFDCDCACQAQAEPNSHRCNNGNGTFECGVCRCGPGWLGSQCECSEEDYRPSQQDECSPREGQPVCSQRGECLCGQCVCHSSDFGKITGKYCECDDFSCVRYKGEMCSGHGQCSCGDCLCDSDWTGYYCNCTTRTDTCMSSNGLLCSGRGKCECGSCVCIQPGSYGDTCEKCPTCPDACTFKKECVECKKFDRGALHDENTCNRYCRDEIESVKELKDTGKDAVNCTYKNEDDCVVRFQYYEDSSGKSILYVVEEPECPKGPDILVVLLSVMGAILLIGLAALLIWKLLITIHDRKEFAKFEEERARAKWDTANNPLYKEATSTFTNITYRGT
Sequence of Integrin alpha-IIb/beta-3 (P08514 32-887 limits assumed): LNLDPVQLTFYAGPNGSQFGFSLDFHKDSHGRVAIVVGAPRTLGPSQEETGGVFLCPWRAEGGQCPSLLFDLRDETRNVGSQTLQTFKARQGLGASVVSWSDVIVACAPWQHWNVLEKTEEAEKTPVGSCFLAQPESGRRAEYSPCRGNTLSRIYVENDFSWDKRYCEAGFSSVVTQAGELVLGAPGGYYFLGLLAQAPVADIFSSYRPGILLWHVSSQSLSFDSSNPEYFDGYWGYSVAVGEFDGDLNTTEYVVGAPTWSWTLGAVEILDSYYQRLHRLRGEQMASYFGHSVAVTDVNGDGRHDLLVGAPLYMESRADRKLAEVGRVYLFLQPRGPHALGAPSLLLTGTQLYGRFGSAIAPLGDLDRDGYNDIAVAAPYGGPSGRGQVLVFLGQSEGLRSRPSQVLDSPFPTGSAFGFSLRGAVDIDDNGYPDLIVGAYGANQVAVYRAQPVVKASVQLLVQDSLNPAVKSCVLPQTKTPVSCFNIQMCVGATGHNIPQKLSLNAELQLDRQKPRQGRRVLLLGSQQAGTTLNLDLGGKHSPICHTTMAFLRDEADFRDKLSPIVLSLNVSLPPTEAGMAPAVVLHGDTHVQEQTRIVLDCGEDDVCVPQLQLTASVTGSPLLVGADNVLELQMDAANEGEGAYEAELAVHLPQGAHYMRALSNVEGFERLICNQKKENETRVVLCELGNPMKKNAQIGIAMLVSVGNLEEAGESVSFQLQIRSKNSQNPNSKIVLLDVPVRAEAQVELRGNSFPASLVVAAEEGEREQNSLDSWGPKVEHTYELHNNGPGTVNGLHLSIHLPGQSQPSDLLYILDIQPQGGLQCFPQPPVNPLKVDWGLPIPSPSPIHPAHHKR
Sequence of Integrin alpha-IIb/beta-3 (P08514 891-1039 limits assumed): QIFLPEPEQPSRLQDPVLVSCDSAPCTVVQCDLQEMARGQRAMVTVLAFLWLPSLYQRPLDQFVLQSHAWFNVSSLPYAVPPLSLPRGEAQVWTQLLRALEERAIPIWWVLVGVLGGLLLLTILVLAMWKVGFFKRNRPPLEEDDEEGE

SMILES	IC50 [nM]
CC(C)C[C@H](NC(=O)[C@H](CC(=O)O)NC(=O)CNC(=O)[C@H](CCCNC(=N)N)NC(=O)CN)C(=O)O (H-GRGDL-OH)	170000
CC(C)[C@H](NC(=O)[C@H](CC(=O)O)NC(=O)CNC(=O)[C@H](CCCNC(=N)N)NC(=O)CN)C(=O)O (H-GRGDV-OH)	75000
NC(N)=NCCC[C@H](N)C(=O)NCC(=O)N[C@@H](CC(=O)O)C(=O)N[C@@H](Cc1ccccc1)C(=O)O (H-RGDF-OH)	43000
CC(C)C[C@H](NC(=O)[C@H](CC(=O)O)NC(=O)CNC(=O)[C@@H](N)CCCNC(=N)N)C(=O)O (H-RGDL-OH)	> 2000
N=C(N)NCCC[C@@H]1NC(=O)[C@H](CCCCN)NC(=O)C[S+]([O-])C[C@@H](C(=O)O)NC(=O)[C@H](CC(=O)O)NC(=O)CNC1=O (some centres undefined) (KRGD[Cys(O)(CH2CO)]-OH; lactam N-5)	2800
N=C(N)NCCC[C@@H]1NC(=O)[C@H](CO)NC(=O)C[S+]([O-])C[C@@H](C(=O)O)NC(=O)[C@H](CC(=O)O)NC(=O)CNC1=O (some centres undefined) (SRGD[Cys(O)(CH2CO)]-OH; lactam N-5)	490
N=C(N)NCCC[C@@H]1NC(=O)CNC(=O)CSC[C@@H](C(N)=O)NC(=O)[C@H](CC(=O)O)NC(=O)CNC1=O ({CH2CO}-GRGDC-NH2; thioether N-5)	150000
N=C(N)NCCC[C@@H]1NC(=O)CNC(=O)CSC[C@@H](C(=O)O)NC(=O)[C@H](CC(=O)O)NC(=O)CNC1=O ({CH2CO}-GRGDC-OH; thioether N-5)	5000
N=C(N)NCCC[C@@H]1NC(=O)[C@@H]2CCCN2C(=O)CSC[C@@H](C(=O)O)NC(=O)[C@H](CC(=O)O)NC(=O)CNC1=O ({CH2CO}-PRGDC-OH; thioether N-5)	430
N=C(N)NCCC[C@@H]1NC(=O)CSC[C@@H](C(=O)O)NC(=O)[C@H](CC(=O)O)NC(=O)CNC1=O ({CH2CO}-RGDC-OH; thioether N-4)	> 2000
N=C(N)NCCC[C@@H]1NC(=O)[C@H](Cc2ccc(O)cc2)NC(=O)CSC[C@@H](C(N)=O)NC(=O)[C@H](CC(=O)O)NC(=O)CNC1=O ({CH2CO}-YRGDC-NH2; thioether N-5)	700

Other lines, results leading:

IC50 [nM]	SMILES
2140	N=C(N)NCCC[C@@H]1NC(=O)[C@H](CC(=O)O)NC(=O)C[S+]([O-])C[C@@H](C(=O)O)NC(=O)[C@H](CC(=O)O)NC(=O)CNC1=O (some centres undefined) (DRGD[Cys(O)(CH2CO)]-OH; lactam N-5)
> 500000	N=C(N)NCCC[C@H](NC(=O)CN)C(=O)NCC(=O)N[C@@H](CC(=O)O)C(=O)N[C@@H](CC(=O)O)C(=O)O (H-GRGDD-OH)
170000	N=C(N)NCCC[C@H](NC(=O)CN)C(=O)NCC(=O)N[C@@H](CC(=O)O)C(=O)N[C@@H](Cc1ccc(O)cc1)C(=O)O (H-GRGDY-OH)
94000	N=C(N)NCCC[C@H](N)C(=O)NCC(=O)N[C@@H](CC(=O)O)C(=O)N[C@@H](Cc1ccc(O)cc1)C(=O)O (H-RGDY-OH)
100	CC(C)C[C@@H]1NC(=O)C[S+]([O-])C[C@@H](C(=O)O)NC(=O)[C@H](CC(=O)O)NC(=O)CNC(=O)[C@H](CCCNC(=N)N)NC1=O (some centres undefined) (LRGD[Cys(O)(CH2CO)]-OH; lactam N-5)
210	CC(C)[C@@H]1NC(=O)C[S+]([O-])C[C@@H](C(=O)O)NC(=O)[C@H](CC(=O)O)NC(=O)CNC(=O)[C@H](CCCNC(=N)N)NC1=O (some centres undefined) (VRGD[Cys(O)(CH2CO)]-OH; lactam N-5)
200	N=C(N)NCCC[C@@H]1NC(=O)[C@H](Cc2ccc(O)cc2)NC(=O)C[S+]([O-])C[C@@H](C(N)=O)NC(=O)[C@H](CC(=O)O)NC(=O)CNC1=O (some centres undefined) (YRGD[Cys(O)(CH2CO)]-NH2; lactam N-5)
590	C[C@@H]1NC(=O)CSC[C@@H](C(=O)O)NC(=O)[C@H](CC(=O)O)NC(=O)CNC(=O)[C@H](CCCNC(=N)N)NC1=O ({CH2CO}-ARGDC-OH; thioether N-5)
310	N=C(N)NCCC[C@@H]1NC(=O)[C@H](CC(N)=O)NC(=O)CSC[C@@H](C(=O)O)NC(=O)[C@H](CC(=O)O)NC(=O)CNC1=O ({CH2CO}-NRGDC-OH; thioether N-5)
150	N=C(N)NCCC[C@@H]1NC(=O)[C@H](Cc2ccc(O)cc2)NC(=O)CSC[C@@H](C(=O)O)NC(=O)[C@H](CC(=O)O)NC(=O)CNC1=O ({CH2CO}-YRGDC-OH; thioether N-5)
4000	C[C@H]1NC(=O)CSC[C@@H](C(=O)O)NC(=O)[C@H](CC(=O)O)NC(=O)CNC(=O)[C@H](CCCNC(=N)N)NC1=O ({CH2CO}-[dA]RGDC-OH; thioether N-5)
1960	N=C(N)NCCC[C@@H]1NC(=O)[C@H]2CCCN2C(=O)CSC[C@@H](C(=O)O)NC(=O)[C@H](CC(=O)O)NC(=O)CNC1=O ({CH2CO}-[dP]RGDC-OH; thioether N-5)
3450	N=C(N)NCCC[C@@H]1NC(=O)[C@@H](Cc2ccc(O)cc2)NC(=O)CSC[C@@H](C(=O)O)NC(=O)[C@H](CC(=O)O)NC(=O)CNC1=O ({CH2CO}-[dY]RGDC-OH; thioether N-5)
